{"data": "Experimental data of several laboratories", "read-out": "microbial growth", "note": "Lines come from different studies, so protocols differ."}
{"Structure (SMILES)": "Cc1ccc(C)n1-c1ccc(-c2nnc(-c3ccc(O)cc3)[nH]2)cc1", "organism": "Saccharomyces cerevisiae", "method": "broth dilution", "strain": "ATCC9763", "MIC": "31.2 µg/mL"}
{"Structure (SMILES)": "O=C(O)COc1ccc(Oc2ccc(-c3noc(-c4ccc(O)cc4)n3)cc2)cc1", "organism": "Clostridioides difficile", "method": "broth dilution", "time": "48 h", "MIC": "50 µg/mL"}
{"Structure (SMILES)": "Oc1ccc(-c2nc(-c3ccc(Oc4ccccc4CBr)cc3)no2)cc1", "organism": "Clostridioides difficile", "method": "broth dilution", "strain": "ATCC43255", "time": "48 h", "MIC": "8 to 128 µg/mL"}
{"Structure (SMILES)": "CC/C(=C(\\c1ccccc1)c1ccc(OCCN(C)C)cc1)c1ccccc1", "organism": "Saccharomyces cerevisiae", "MIC": "20 to 25 µM"}
{"Structure (SMILES)": "Cl.NCc1ccc(Oc2ccc(-c3noc(-c4ccc(O)cc4)n3)cc2)cc1", "organism": "Clostridioides difficile", "method": "broth dilution", "time": "48 h", "MIC": "6 µg/mL"}
{"Structure (SMILES)": "Cc1ccc(C)n1-c1ccc(-c2nnc(S)s2)cc1", "organism": "Saccharomyces cerevisiae", "method": "broth dilution", "strain": "ATCC9763", "MIC": "62.5 µg/mL"}
{"Structure (SMILES)": "C[C@@H]1[C@H](O)[C@@H](C)/C=C/C=C/C=C/C=C/C=C/C=C/C=C/[C@H](O[C@@H]2O[C@H](C)[C@@H](O)[C@H](N)[C@@H]2O)C[C@@H]2O[C@](O)(C[C@@H](O)C[C@@H](O)[C@H](O)CC[C@@H](O)C[C@@H](O)CC(=O)O[C@H]1C)C[C@H](O)[C@H]2C(=O)O", "organism": "Saccharomyces cerevisiae", "MIC": "0.5 µg/mL"}
{"Structure (SMILES)": "Oc1ccc(-c2nc(-c3ccc(Oc4ccc(I)cc4)cc3)no2)cc1", "organism": "Clostridioides difficile", "method": "broth dilution", "strain": "ATCC43255", "time": "48 h", "MIC": "8 to 128 µg/mL"}
{"Structure (SMILES)": "Cc1ccc(C)n1-c1ccc(-c2nnc(-c3c(Cl)cccc3Cl)[nH]2)cc1", "organism": "Saccharomyces cerevisiae", "method": "broth dilution", "strain": "ATCC9763", "MIC": "2 µg/mL"}
{"Structure (SMILES)": "CC(=O)Nc1ccc(-c2nc(-c3ccc(Oc4ccccc4)cc3)no2)cc1", "organism": "Clostridioides difficile", "method": "broth dilution", "time": "48 h", "MIC": "> 50 µg/mL"}
{"Structure (SMILES)": "CC[C@@H]([C@H](C)O)n1ncn(-c2ccc(N3CCN(c4ccc(OC[C@@H]5CO[C@@](Cn6cncn6)(c6ccc(F)cc6F)C5)cc4)CC3)cc2)c1=O", "organism": "Saccharomyces cerevisiae", "strain": "BY4743", "time": "72 h", "MIC": "< 0.3 µM"}
{"Structure (SMILES)": "Cc1cc(=O)[nH]n1C(=O)c1ccc(-n2c(C)ccc2C)cc1", "organism": "Saccharomyces cerevisiae", "method": "broth dilution", "strain": "ATCC9763", "MIC": "250 µg/mL"}
{"Structure (SMILES)": "Oc1ccc(-c2nc(-c3ccc(Oc4ccc(C(F)(F)F)cc4)cc3)no2)cc1F", "organism": "Clostridioides difficile", "method": "broth dilution", "strain": "ATCC43255", "time": "48 h", "MIC": "2 to 4 µg/mL"}
{"Structure (SMILES)": "O=C(O)Cc1ccccc1Oc1ccc(-c2noc(-c3ccc(O)cc3)n2)cc1", "organism": "Clostridioides difficile", "method": "broth dilution", "time": "48 h", "MIC": "> 50 µg/mL"}
{"Structure (SMILES)": "Clc1ccccc1C(c1ccccc1)(c1ccccc1)n1ccnc1", "organism": "Saccharomyces cerevisiae", "MIC": "20 to 25 µM"}
{"Structure (SMILES)": "O=C(O)COc1cccc(Oc2ccc(-c3noc(-c4ccc(O)cc4)n3)cc2)c1", "organism": "Clostridioides difficile", "method": "broth dilution", "time": "48 h", "MIC": "50 µg/mL"}
{"Structure (SMILES)": "Cc1ccc(C)n1-c1ccc(-c2nnc(-c3cccc([N+](=O)[O-])c3)[nH]2)cc1", "organism": "Saccharomyces cerevisiae", "method": "broth dilution", "strain": "ATCC9763", "MIC": "31.2 µg/mL"}
